Calls of active or inactive are those of the source. The rule behind the calls is not given here.
Experiments:
MCF-10A = assay: Antiproliferative activity against human MCF10A cells; format: cell-based
HCT-116 [1] = assay: Cell cycle arrest in human HCT116 cells assessed as reduction in cell levels at S-phase at 0.001 to 10 uM after 24 hrs EdU-staining based high content imaging analysis; format: functional
How it was run: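 HCT-116 cells plated on poly-lysine-coated plates overnight, then treated 24 h with compound (DMSO stock diluted into McCoy's medium with 10% FBS). EdU labelling of newly synthesized DNA, 4% formaldehyde fixation, then high-content imaging in three fluorescent channels for total cell count, DNA content and S-phase cells. Means of three biological replicates, SEM.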

[2] = Cmax in J:Nu mouse plasma at 60 mg/kg, po qd for 7 days followed by 120 mg/kg, po qd for 5 days from day 8 to 13; format: ADME, organism-based; set-up: dose 60 mg/kg, route oral
How it was run: (§1)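 J:Nu female mice, N = 4 per group, dosed orally once daily at 10, 30 or 60 mpk in 5% NMP, 10% PEG-400, 15% Solutol, 70% D5W. The 30 and 60 mpk groups were raised to 90 and 120 mpk from day 8 to 13.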

MCF7 = assay: Antiproliferative activity against human MCF7 cells; format: functional, cell-based
[3] = Plasma concentration (7 hrs) in J:Nu mouse at 30 mg/kg, po qd for 7 days measured on day 5; format: ADME, organism-based
How it was run: (§2)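 J:Nu female mice, N = 4 per group, dosed orally once daily at 10, 30 or 60 mg/kg in 5% NMP, 10% PEG-400, 15% Solutol, 70% D5W. Blood was sampled every other day, alternating Cmax and predose draws. Plasma concentration was taken 7 h after dosing.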

[4] = AUC (0 to infinity) in mouse at 10 mg/kg; format: ADME, organism-based; set-up: dose 10 mg/kg, time infinity; settings: in vivo
Mus musculus [5] = assay: Ratio of AUC (0 to infinity) in mouse at 2.5 mg/kg, po to Cmax in mouse at 50 mg/kg, po; format: ADME, organism-based; settings: in vivo
[6] = AUC (0 to infinity) in mouse at 100 mg/kg; format: ADME, organism-based; set-up: dose 100 mg/kg, time infinity; settings: in vivo
[7] = Toxicity in J:Nu mouse assessed as maximum tolerated dose at 10 to 120 mg/kg, po qd for 13 days; format: organism-based; settings: in vivo
[8] = Cmax in mouse at 100 mg/kg; format: ADME, organism-based; set-up: dose 100 mg/kg; settings: in vivo
[9] = Cmax in J:Nu mouse plasma at 30 mg/kg, po qd for 7 days followed by 90 mg/kg, po qd for 5 days from day 8 to 13; format: ADME, organism-based; set-up: dose 30 mg/kg, route oral; how it was run: as §1
[10] = Protein binding in mouse plasma; format: ADME, cell-free; settings: read-out: PPB (converted)
[11] = Cmax in mouse at 10 mg/kg; format: ADME, organism-based; set-up: dose 10 mg/kg; settings: in vivo
[12] = AUC (0 to infinity) in mouse at 50 mg/kg; format: ADME, organism-based; set-up: dose 50 mg/kg, time infinity; settings: in vivo
MIA PaCa-2 = assay: Antiproliferative activity against human MIAPaCa2 cells; format: functional, cell-based
Mus musculus [13] = assay: Toxicity in J:Nu mouse assessed as organ damage at 60 mg/kg, po qd for 7 days followed by 120 mg/kg, po qd for 5 days from day 8 to 13 measured 48 hrs after post last dose by pathology analysis; format: organism-based; settings: in vivo
How it was run: (§3)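 In J:Nu female mice (N = 4 per group), dosing was oral once daily at 30 or 60 mg/kg in 5% NMP/10% PEG-400/15% Solutol/70% D5W for 7 days. Doses were then raised to 90 or 120 mg/kg respectively on days 8–13. Clinical signs and body weights were recorded daily. Gross pathology, with spleen and liver weights, was done 48 h after the last dose.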

[14] = AUC (0 to infinity) in J:Nu mouse plasma at 10 mg/kg, po qd for 7 days; format: ADME, organism-based; set-up: dose 10 mg/kg, route oral, time infinity; how it was run: as §1
Mus musculus [15] = assay: Ratio of AUC (0 to infinity) in mouse at 2.5 mg/kg, po to Cmax in mouse at 100 mg/kg, po; format: ADME, organism-based; settings: in vivo
[16] = Clearance in iv dosed mouse; format: ADME, organism-based; settings: in vivo
[17] = Volume of distribution at steady state in iv dosed mouse; format: ADME, organism-based; settings: in vivo, read-out: Vdss
[18] = Plasma concentration (7 hrs) in J:Nu mouse at 60 mg/kg, po qd for 7 days measured on day 1; format: ADME, organism-based; how it was run: as §2
[19] = Dose normalized AUC (0 to infinity) in J:Nu mouse plasma at 30 mg/kg, po qd for 7 days followed by 90 mg/kg, po qd for 5 days from day 8 to 13; format: ADME, organism-based; settings: in vivo; how it was run: as §1
[20] = AUC (0 to infinity) in iv dosed mouse; format: ADME, organism-based; set-up: time infinity, route intravenous; settings: in vivo
[21] = AUC (0 to infinity) in J:Nu mouse plasma at 30 mg/kg, po qd for 7 days followed by 90 mg/kg, po qd for 5 days from day 8 to 13; format: ADME, organism-based; set-up: dose 30 mg/kg, route oral, time infinity; how it was run: as §1
[22] = Plasma concentration (7 hrs) in J:Nu mouse at 10 mg/kg, po qd for 7 days measured on day 1; format: ADME, organism-based; how it was run: as §2
[23] = Cmax in J:Nu mouse plasma at 10 mg/kg, po qd for 7 days; format: ADME, organism-based; set-up: dose 10 mg/kg, route oral; how it was run: as §1
[24] = AUC (0 to infinity) in J:Nu mouse plasma at 60 mg/kg, po qd for 7 days followed by 120 mg/kg, po qd for 5 days from day 8 to 13; format: ADME, organism-based; set-up: dose 60 mg/kg, route oral, time infinity; how it was run: as §1
[25] = AUC (0 to infinity) in po dosed mouse; format: ADME, organism-based; set-up: route oral, time infinity; settings: in vivo
[26] = Protein binding in human plasma; format: ADME, cell-free; settings: read-out: PPB (converted)
HCT-116 [27] = assay: Induction of quiescence in human HCT116 cells by high content cell imaging studies; format: functional, cell-based
[28] = AUC (0 to infinity) in mouse at 2.5 mg/kg; format: ADME, organism-based; set-up: dose 2.5 mg/kg, time infinity; settings: in vivo
Daudi = assay: Antiproliferative activity against human Daudi cells; format: functional, cell-based
[29] = Antiproliferative activity against human TC71 cells; format: functional, cell-based; settings: TC-71
Mus musculus [30] = assay: Toxicity in J:Nu mouse assessed as induction of changes in critical clinical parameters at 30 mg/kg, po qd for 7 days followed by 90 mg/kg, po qd for 5 days from day 8 to 13; format: organism-based; settings: in vivo; how it was run: as §3
[31] = Cmax in po dosed mouse; format: ADME, organism-based; set-up: route oral; settings: in vivo
Mus musculus [32] = assay: Ratio of Cmax in mouse at 2.5 mg/kg, po to Cmax in mouse at 50 mg/kg, po; format: ADME, organism-based; settings: in vivo
Mus musculus [33] = assay: Toxicity in J:Nu mouse assessed as changes in organ weight at 60 mg/kg, po qd for 7 days followed by 120 mg/kg, po qd for 5 days from day 8 to 13 measured 48 hrs after post last dose by pathology analysis; format: organism-based; settings: in vivo; how it was run: as §3
Mus musculus [34] = assay: Toxicity in J:Nu mouse assessed as induction of adverse effects at 10 to 120 mg/kg, po qd for 13 days; format: organism-based; settings: in vivo, 312 h
How it was run: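 Oral once-daily dosing of J:Nu female mice (N = 4 per group) at 10, 30 and 60 mg/kg for 7 days. The 30 and 60 mg/kg groups were escalated to 90 and 120 mg/kg on days 8–13. Clinical signs and body weights were recorded every day.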

[35] = MRT in mouse at 50 mg/kg, po; format: ADME, organism-based; settings: in vivo
Jurkat = assay: Antiproliferative activity against human Jurkat cells; format: functional, cell-based
[36] = Plasma concentration (7 hrs) in J:Nu mouse at 30 mg/kg, po qd for 7 days measured on day 1; format: ADME, organism-based; how it was run: as §2
[37] = Half life in iv dosed mouse; format: ADME, organism-based; settings: in vivo
Mus musculus [38] = assay: Ratio of AUC (0 to infinity) in mouse at 2.5 mg/kg, po to Cmax in mouse at 10 mg/kg, po; format: ADME, organism-based; settings: in vivo

In the case of Cc1nn(-c2nc(-c3ccc(Cl)c(Cl)c3)c(SC(C)C)s2)c(C(=O)O)c1-c1cc(Cl)cc(Cl)c1, the IC50 (MCF-10A) is reported as 35000 nM, the Activity (HCT-116 [1]) is reported as “Active” and the Cmax [2] is reported as 128 µg/mL. It also gave an IC50 (MCF7) of 260 nM, a concentration at 7 h [3] of 57.3 µg/mL and an AUC(0-inf) [4] of 257 µg·h/mL. It also gave a Ratio (Mus musculus [5]) of 8.7, an AUC(0-inf) [6] of 2120 µg·h/mL and an MTD at 312 h [7] of 90 mg/kg. It also gave a Cmax [8] of 131 µg/mL, a Cmax [9] of 134 µg/mL and a fraction unbound [10] of 0.008. The Cmax [11] was 15.7 µg/mL, the AUC(0-inf) [12] was 2250 µg·h/mL and the IC50 (MIA PaCa-2) was 320 nM. For the same compound, the Activity (Mus musculus [13]) was “Non-Toxic”, the AUC(0-inf) [14] was 330 µg·h/mL and the Ratio (Mus musculus [15]) was 1.4. The clearance [16] was 0.8 mL/min/kg, the Vd [17] was 0.444 L/kg and the concentration at 7 h [18] was 88.8 µg/mL. The AUC/dose [19] was 16500 ng·kg·h/mL/mg, the AUC(0-inf) [20] was 10.7 µg·h/mL and the AUC(0-inf) [21] was 1490 µg·h/mL. It also gave a concentration at 7 h [22] of 19.7 µg/mL, a Cmax [23] of 29 µg/mL and an AUC(0-inf) [24] of 1540 µg·h/mL. For the same compound, the AUC(0-inf) [25] was 25.8 µg·h/mL, the fraction unbound [26] was 0.027 and the Activity (HCT-116 [27]) was “Active”. For the same compound, the AUC(0-inf) [28] was 25.8 µg·h/mL, the IC50 (Daudi) was 380 nM and the IC50 [29] was 290 nM. For the same compound, the Activity (Mus musculus [30]) was “Non-Toxic”, the Cmax [31] was 1.32 µg/mL and the Ratio (Mus musculus [32]) was 8.8. For the same compound, the Activity (Mus musculus [33]) was “Non-Toxic”, the Activity (Mus musculus [34]) was “Non-Toxic” and the MRT [35] was 9.3 h. For the same compound, the IC50 (Jurkat) was 500 nM, the concentration at 7 h [36] was 63.6 µg/mL and the half-life [37] was 8 h. It also gave a Ratio (Mus musculus [38]) of 10.

Source: ChEMBL document CHEMBL4219038, “1-Thiazol-2-yl-N-3-methyl-1H-pyrozole-5-carboxylic acid derivatives as antitumor agents” (Bioorg Med Chem Lett, 2017)
